From the M2OR odorant receptor database

biological target: T1, OR2M7 (Homo sapiens) (UniProt Q8NG81); details: stereoisomer not certain
T1 sequence (whole entry): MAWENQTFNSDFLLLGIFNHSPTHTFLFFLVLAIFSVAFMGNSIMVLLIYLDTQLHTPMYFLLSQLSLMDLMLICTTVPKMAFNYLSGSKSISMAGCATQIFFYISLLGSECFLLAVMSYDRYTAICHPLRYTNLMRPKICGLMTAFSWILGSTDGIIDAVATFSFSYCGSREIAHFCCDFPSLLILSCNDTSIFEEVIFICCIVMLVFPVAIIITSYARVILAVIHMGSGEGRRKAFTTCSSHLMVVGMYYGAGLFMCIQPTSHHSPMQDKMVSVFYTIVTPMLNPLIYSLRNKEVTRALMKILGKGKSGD
How it was run: (§1)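 Values were gathered from published papers (main text and supplementary material), with extra details requested from the original authors when needed, and checked for typos and inconsistencies. Each receptor–molecule pair is called responsive (active) if the original authors judged the measured signal statistically different from baseline, and non-responsive (inactive) otherwise. Assay methods varied by source, often transient mammalian cell-line luciferase assays. Recorded details include cell line, G-protein, co-transfected protein and tags.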

SMILES	odorant receptor agonist call
CCCCCC(S)C(C)CO (stereo not drawn)	inactive
CC(=O)OCc1ccccc1	inactive
CC1=C(O)C(=O)OC1C (stereo not drawn)	inactive
CC(CO)CS (stereo not drawn)	inactive

biological target: T2, OR2S2 (Homo sapiens) (UniProt Q9NQN1); details: stereoisomer not certain
T2 sequence (whole entry): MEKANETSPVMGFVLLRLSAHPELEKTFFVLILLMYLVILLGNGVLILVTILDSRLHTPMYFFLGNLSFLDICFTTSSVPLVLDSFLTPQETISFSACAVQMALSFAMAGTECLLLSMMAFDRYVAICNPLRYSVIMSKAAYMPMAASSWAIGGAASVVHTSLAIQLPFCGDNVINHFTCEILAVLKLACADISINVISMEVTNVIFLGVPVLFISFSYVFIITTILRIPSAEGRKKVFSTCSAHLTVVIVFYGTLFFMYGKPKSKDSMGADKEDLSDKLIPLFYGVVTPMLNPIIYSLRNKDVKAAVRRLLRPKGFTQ
How it was run: as §1

SMILES	odorant receptor agonist call
CCCCCC(S)C(C)CO (stereo not drawn)	inactive
CC1=C(O)C(=O)OC1C (stereo not drawn)	inactive
CC(CO)CS (stereo not drawn)	inactive

biological target: T3, OR2T1 (Homo sapiens) (UniProt O43869); details: stereoisomer not certain
T3 sequence (whole entry): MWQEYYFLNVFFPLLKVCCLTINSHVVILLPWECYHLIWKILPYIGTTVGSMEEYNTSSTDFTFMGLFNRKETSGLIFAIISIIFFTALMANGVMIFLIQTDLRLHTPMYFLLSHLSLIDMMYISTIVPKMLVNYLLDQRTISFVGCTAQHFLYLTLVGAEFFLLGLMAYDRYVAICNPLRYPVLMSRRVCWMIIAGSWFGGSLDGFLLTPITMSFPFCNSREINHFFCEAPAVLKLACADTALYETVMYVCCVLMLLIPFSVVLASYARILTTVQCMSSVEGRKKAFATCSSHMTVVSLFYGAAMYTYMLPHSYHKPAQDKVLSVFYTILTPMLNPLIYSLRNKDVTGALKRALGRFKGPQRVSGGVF
How it was run: as §1

SMILES	odorant receptor agonist call
CCCCCC(S)C(C)CO (stereo not drawn)	inactive
CC1=C(O)C(=O)OC1C (stereo not drawn)	inactive
CC(CO)CS (stereo not drawn)	inactive

biological target: T4, OR2T10 (Homo sapiens) (UniProt Q8NGZ9); details: stereoisomer not certain
T4 sequence (whole entry): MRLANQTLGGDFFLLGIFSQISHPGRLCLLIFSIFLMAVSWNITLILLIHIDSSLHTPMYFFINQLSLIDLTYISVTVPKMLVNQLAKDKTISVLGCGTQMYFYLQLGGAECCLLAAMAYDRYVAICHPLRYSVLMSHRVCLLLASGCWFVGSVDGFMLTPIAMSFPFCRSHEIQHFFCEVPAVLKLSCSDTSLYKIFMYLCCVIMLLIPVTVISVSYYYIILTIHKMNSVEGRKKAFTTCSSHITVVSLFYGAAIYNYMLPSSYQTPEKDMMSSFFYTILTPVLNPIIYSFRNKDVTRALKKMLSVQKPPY
How it was run: as §1

SMILES	odorant receptor agonist call
CCCCCC1C(=O)CCC1CC(=O)OC (stereo not drawn)	inactive
CCCCCCCCC(OC(C)=O)OC(C)=O	inactive
CCCCCC(S)C(C)CO (stereo not drawn)	inactive
CCCCC1CCC(=O)O1 (stereo not drawn)	inactive
CCCCCC1COCCC1OC(C)=O (stereo not drawn)	inactive
COc1ccc(C)cc1	inactive
CC(C)CCCC(C)(C)O	inactive
CC(=O)OCc1ccccc1	inactive
CCc1ccc(CC(C)(C)C=O)cc1	inactive
Cc1ccc(C(C)C)cc1O	inactive
CCOC(=O)CC1(C)OCCO1	inactive
CC1CC(C)(c2ccccc2)CO1 (stereo not drawn)	inactive
CC1=CCC2CC1C2(C)C (stereo not drawn)	inactive
CC1=C(O)C(=O)OC1C (stereo not drawn)	inactive
CCC(=O)C=CC1C(C)=CCCC1(C)C (stereo not drawn)	inactive
CCCC(C)C(=O)OCC (stereo not drawn)	inactive
CC(=O)C=CC1=C(C)CCCC1(C)C	inactive
CC(C)(C)C1CCCCC1OCCCCO (stereo not drawn)	inactive
CC(C)=CCCC(C)CC=O (stereo not drawn)	inactive
Cc1occc(=O)c1OC(=O)C(C)C	active
COC1CC2CC1C1CC(C=O)CC21 (stereo not drawn)	inactive
C=CC(C)(CCC=C(C)C)OC(C)=O (stereo not drawn)	inactive
C=CC(C)(O)CCC=C(C)CCC=C(C)C (stereo not drawn)	inactive
CC(CO)CS (stereo not drawn)	inactive
C=CCOC(=O)COCCC(C)C	inactive
CC(CC=O)c1ccc(C(C)(C)C)cc1 (stereo not drawn)	inactive
CCC=C(C)C(O)CCCCC (stereo not drawn)	inactive
OCc1ccccc1	inactive
